# Screening results deposited in PubChem by Johns Hopkins Ion Channel Center.
# RGS4 act = RGS4 potentiators or activators, primary screen, cell-based, HEK293 M3R inducible RGS4, calcium flux | carbachol calcium flux Fluo4; hits give low values | B-score at 10 µM | actives 0.92% (n = 310,000);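 active means B-score of the integrated calcium signal more than 4 SD below the library mean, with starting fluorescence not abnormally high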;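 further: negative B-score means reduced calcium response which marks RGS4 activation or potentiation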
#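 test system = M3R-expressing HEK293 line, RGS4 induced by doxycycline | probe or stimulus = carbachol at ECmax as muscarinic agonist stimulus | timing = dye loading 30 min 37 °C, buffer rest 30 min RT | signal = calcium dye Fluo4 fluorescence | evaluation = B score from integrated fluorescence ratio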
# MrgX1 PAM = positive allosteric modulators of MrgX1, primary screen, HEK293 cells, Fluo-4 calcium flux. FDSS; hits give high values. B-score at 10 µM. actives 0.63% (n = 310,000);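 active means plate-corrected calcium response at least 3 library SD above typical, normal starting fluorescence, not activating the receptor alone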;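 further: compound read alongside a low EC10 to EC30 dose of BAM8-22 agonist; peak minus trough fluorescence over baseline measured at the second addition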
# Target sequence (Q96LB2 whole entry, looked up): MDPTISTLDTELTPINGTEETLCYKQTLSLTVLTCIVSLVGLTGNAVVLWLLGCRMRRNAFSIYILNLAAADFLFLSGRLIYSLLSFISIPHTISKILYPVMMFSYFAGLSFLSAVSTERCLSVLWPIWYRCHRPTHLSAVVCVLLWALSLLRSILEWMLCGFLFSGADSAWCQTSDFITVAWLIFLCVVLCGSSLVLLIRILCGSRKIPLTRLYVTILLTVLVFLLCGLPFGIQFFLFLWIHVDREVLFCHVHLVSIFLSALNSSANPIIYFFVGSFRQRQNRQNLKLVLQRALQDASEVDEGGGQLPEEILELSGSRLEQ
# MrgX1 antagonist = antagonists of human MrgX1 receptor, primary screen, HEK293 cells, Fluo-4 calcium flux; Mas-related G-protein coupled receptor member X1 (Homo sapiens), Q96LB2; BAM8-22 antagonism; hits give low values; actives 1.3% (n = 310,000); B-score at 10 µM;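 active means calcium-response B-score plate-corrected more than 3 library SD below zero, starting fluorescence within 5 deviations, no agonist response on first addition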;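 further: peak minus trough fluorescence over baseline after final BAM8-22 challenge near maximal dose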
# RGS4 inh = RGS4 inhibitors, primary screen, cell-based, HEK293 M3R inducible RGS4, calcium flux. Fluo-4 calcium flux; hits give high values; triggered by carbachol at its EC20. B-score at 10 µM. actives 0.45% (n = 310,000). AID 463165, 2010;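 active means B-score, a plate-corrected calcium signal, over three deviations above library mean, with baseline fluorescence within five deviations of library mean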;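 further: RGS4 expression induced by doxycycline in cells with stable M3 receptor; B-score is computed from the integrated fluorescence ratio over baseline after carbachol; higher B-score means a larger calcium signal and so more RGS4 inhibition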
# Target sequence (P49798 whole entry, looked up): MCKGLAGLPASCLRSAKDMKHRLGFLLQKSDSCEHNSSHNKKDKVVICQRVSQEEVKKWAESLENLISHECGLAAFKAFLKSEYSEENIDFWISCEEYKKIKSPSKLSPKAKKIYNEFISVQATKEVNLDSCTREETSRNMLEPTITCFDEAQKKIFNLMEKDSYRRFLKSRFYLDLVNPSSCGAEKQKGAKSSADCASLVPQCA
# MrgX1 ag = agonists of human MrgX1 receptor, primary screen, HEK293 cells, Fluo-4 calcium flux | B-score at 10 µM | actives 0.44% (n = 310,000) | AID 588627, 2011 | Fluo-4 calcium fluorescence, agonist mode; hits give high values;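 active means calcium response B-score plate-corrected fluorescence ratio at least 3 library SD, with starting fluorescence B-score inside 5 SD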
#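 System: HEK293 cells stably expressing human MrgX1 receptor; Dosing: test compound in the initial addition of three; Schedule: overnight plating, then 30 min 37 °C plus 30 min room-temperature dye loading; Detection: kinetic calcium dye fluorescence, Fluo-4 NW; Controls: per-plate positive and negative controls for Z′ factor.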
# A number is an active result; i = inactive; nt = no result given. In the library only some 3.5% were active in any assay of this set; here they are far more common.
SMILES,RGS4 act,MrgX1 PAM,MrgX1 antagonist,RGS4 inh,MrgX1 ag
CC1(C)CC2CC(C)(CN2/C=N/c2sc3c(c2C#N)CC(C)(C)NC3(C)C)C1 (stereo not given),i,i,-4.5,i,i
CC1(C)CC(=O)C(C(c2ccc(Br)cc2)C2C(=O)CC(C)(C)CC2=O)C(=O)C1,i,i,i,i,41
CCN(CC)CCCNC(=O)C1c2ccccc2Oc2ccccc21,-7.33,i,i,i,i
COc1ccc(-c2csc(Nc3ccccc3)n2)cc1,i,i,i,i,i
COc1ccc(CC(=O)NC(C)c2nnc(SCC(=O)c3ccc(Br)cc3)n2C)cc1 (stereo not given),i,i,-7.4,i,i
COc1ccc(CN2CCC(CO)(Cc3ccccc3C(F)(F)F)CC2)c(F)c1,-7.1,i,i,i,i
CCn1nc(C)c([N+](=O)[O-])c1C(=O)NNC(=O)c1ccccc1Cl,i,i,i,i,i
O=C(CNCc1cccs1)Nc1ccc(OC(F)(F)F)cc1,i,i,i,i,i
N#CCCN(Cc1cccnc1)C(=O)c1sc2cc(F)ccc2c1Cl,i,i,i,i,i
Cc1cc(C)c2cc3c(N)c(C(=O)N4CCc5ccccc5C4)sc3nc2c1,-8,i,-8.5,i,i
Cc1nc(S(=O)(=O)c2ccc(Cl)cc2)c(N(C)C)o1,i,i,i,i,i
Cc1cc2n(n1)C(c1ccccc1)CC(c1ccc(Br)cc1)=N2 (stereo not given),nt,15,i,nt,i
O=[N+]([O-])c1cc([N+](=O)[O-])c2cc3ccccc3nc2c1,i,i,i,14,28
CN1CCN(c2ccc(NC(=O)C(C)(c3ccccc3)c3ccccc3)cc2)CC1,i,i,i,i,i
CC(C)(C)N(Cc1nc(-c2ccccc2)no1)C(=O)c1ccc2c(c1)OCO2,i,i,i,i,i
CN1C(=O)C(C)(C)c2cc(S(=O)(=O)N3CCN(c4cccc(Cl)c4)CC3)ccc21,i,i,i,i,i
Cc1ccc(S(=O)(=O)N2CCC(=O)N(C(COCc3ccc(C(F)(F)F)cc3)Cc3ccccc3)CC2)cc1 (stereo not given),-7.3,i,i,i,i
Nc1nc(=S)c2ncn(C3CCCC3)c2[nH]1,i,i,i,i,i
N#CC(c1ccc(Cl)cc1)c1ccc2c(C(F)(F)F)cc(C(F)(F)F)nc2n1 (stereo not given),-8.1,i,i,i,i
CCCCCCc1nc2ccccc2c(=O)n1N,i,9.1,i,i,i
O=C(N/N=C/c1cccc(OC(=O)c2ccccc2Cl)c1)c1cccnc1,-7.65,i,i,i,i
Cc1nc(NC(=O)CSc2nnc(-c3ccccc3)c(-c3ccccc3)n2)c(Cl)cc1Cl,-7.2,i,i,i,i
CC(=O)Nc1ccc(NC(=O)Cn2c(=O)n(-c3ccc(C)cc3)c(=O)c3oc4ccccc4c32)cc1,i,i,i,i,i
Cc1ccccc1OCC(=O)Nc1ccc(N2CCN(C)CC2)c(Cl)c1,-7.9,i,i,i,i
C=CCn1c(SCC(=O)NCC2CCCO2)nc2scc(-c3ccccc3)c2c1=O (stereo not given),i,i,-5.2,i,i
SMILES,RGS4 act,MrgX1 PAM,MrgX1 antagonist,RGS4 inh,MrgX1 ag
CC1=C(C(=O)Nc2cccc(F)c2)C(c2ccsc2)C2=C(CC(C)(C)CC2=O)N1 (stereo not given),i,i,i,i,i
CCCc1cc(C(=O)Nc2ccc(C(=O)c3ccc(F)cc3)cc2)n(C)n1,i,i,-6.9,i,i
O=C(COc1ccc(Cl)cc1Cl)Nc1ccccc1F,-7.2,i,i,i,i
FC(F)(F)c1cccc(Cn2nnnc2-c2cc(Cl)cc(Cl)c2)c1,i,i,i,i,i
CCN(CC)CCC(C)OC(=O)c1ccc(O)cc1O (stereo not given),i,i,i,i,i
N#Cc1ccccc1S(=O)(=O)Nc1ccc2c(c1)OCCO2,i,i,i,i,i
O=C(c1ccccc1)C(O)C(c1ccccc1)N1CCOCC1 (stereo not given),i,i,i,i,i
COc1ccc(C(=O)NC(=S)NNC(=O)Cc2cccs2)cc1,i,i,i,i,55
CCc1nc(SCC(=O)Nc2ccc(F)cc2)c2c(=O)n(C)c(=O)n(C)c2n1,i,i,i,i,i
CCC1CCCCN1CCCNC(=O)CSc1nc2nc(C)c(Cc3ccccc3Cl)c(C)n2n1 (stereo not given),-7,i,i,i,i
CCCCC1(C)OC(=O)C(=Cc2ccc(N(CC)CC)cc2)C(=O)O1 (stereo not given),i,i,i,i,44
N#CC1=C2N=C(N)c3c(sc4c3CCCCC4)N2C2=C(C(=O)CCC2)C1c1ccccc1 (stereo not given),i,i,i,i,i
COC(=O)c1c(-c2cccnc2)csc1NC(=O)c1ccc2c(c1)OCO2,i,i,i,i,i
O=C(CSc1nc2sccc2c(=O)[nH]1)N1CCN(c2ccccc2)CC1,i,i,i,i,i
O=C1COc2ccc(S(=O)(=O)NCCc3ccccc3)cc2N1,i,i,i,i,i
CC1CCN(c2cc(C#N)c(C#N)cc2[N+](=O)[O-])CC1,i,11,i,i,i
Cc1[nH]c(=O)c(S(=O)(=O)c2ccccc2)c(C)c1Cl,i,i,i,i,i
COc1ccc(-c2csc(NC(=O)CN3C(=O)C4CC=CCC4C3=O)n2)cc1OC (stereo not given),i,i,i,i,48
c1ccc(-c2nc(CSc3n[nH]c(-c4cccs4)n3)cs2)cc1,i,i,i,i,i
CC(C)CN1CCCC(N2CCN(c3cccc(Cl)c3)CC2)C1 (stereo not given),i,i,i,i,i
CCCCN(CC)S(=O)(=O)c1ccc(C(=O)Nc2nnc(-c3cccs3)o2)cc1,i,i,i,i,33
Cc1ccc(-c2cc(C(=O)N/N=C/c3c(C)nn(-c4ccccc4)c3C)n[nH]2)s1,-7.7,nt,nt,i,nt
Cc1cccc(CN2CCc3c([nH]c4ccccc34)C2C(C)(C)C)n1 (stereo not given),i,i,i,i,i
Cc1cc(C)n(CC(O)Cn2c3ccccc3c3ccccc32)n1 (stereo not given),i,i,i,i,i
Fc1cnc(N/N=C/c2ccc(-c3ccc(Br)cc3)o2)nc1N1CCOCC1,-7.8,i,i,i,i
SMILES,RGS4 act,MrgX1 PAM,MrgX1 antagonist,RGS4 inh,MrgX1 ag
CCn1c(S(=O)(=O)O)nc2ccccc21,i,i,i,i,i
Cn1ncc(Cl)c1C(=O)NC1CCCC1,i,i,i,i,i
O=C1NC2(CCCc3ccccc32)C(=O)N1CCOc1ccc(Br)cc1 (stereo not given),i,i,i,i,i
Cc1ccc(NC(=O)C2CC2C)cc1S(=O)(=O)N1CCOCC1 (stereo not given),i,i,i,i,i
O=C(c1ccncc1)N1N=C(C2CCCCC2)CC1(O)C(F)(F)F (stereo not given),-7.4,i,i,i,i
CCC(NC(=O)C1CCCC1)c1ccccc1 (stereo not given),i,i,i,i,i
CCCCC[C@H](O)/C=C/[C@H]1[C@H](O)CC(=O)[C@@H]1CCCCCCC(=O)O,i,i,i,6.4,30
CCCCn1c(SCC(=O)NC(C)CC)nc2ccc(N3CCOCC3)cc2c1=O (stereo not given),i,i,i,i,i
